High-throughput results (PubChem BioAssay)
The list is not random: actives were taken first. Their share in the collection is about 3.7%.
DENV2 CPE rescue = inhibitors of DENV2 cytopathic effect, primary screen, cell-based, plate reader, single concentration; hit rate 1.7% among 350,000; DENV2-infected cells, cytopathic effect rescue; AID 651640, 2012; CPE inhibition, % at 9.99 µM; in the data active = CPE inhibition above about 20%, passing the limit was not always enough; inconclusive = no clear call, values can overlap the other calls; tested in BHK-21 cells;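 also: 0% = median of neutral control wells and 100% = median of positive control wells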
F508del corr = F508del CFTR correction, initial screen, CFBE line, single point. AID 720511, 2013. activity (quench increase), % at 7.58 µM. CFBE cells, YFP halide quenching; stimulated with forskolin plus potentiator P3; % fluorescence drop versus neutral controls. hit rate 0.36% among 350,000;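 active = mean added fluorescence quench of at least 8% versus neutral control, with both replicates also reaching 8%; inconclusive = only one of the mean or replicate conditions met; inactive = mean below 8% and not both replicates reaching 8%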;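 also: cells transiently co-express mutant CFTR-F508del with the halide-sensitive YFP; corrector assay measuring rescue of mutant channel to the surface after 24 h compound exposure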
E-sel inducer = E-selectin induction in HUVECs, primary screen, imaging, HUVEC, immunofluorescence imaging, single point; normalized: neutral wells 0, TNF-alpha wells 100; hit rate 0.37% among 260,000; P16581; activation, % at 7.58 µM;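 active = mean E-selectin-positive cell signal at least 10% of the positive control, reached in at least 60% of replicates, without over 20% cell loss; inconclusive = no rule given, readout overlaps actives, possibly toxicity-flagged; inactive = the rest, including those meeting only one limit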
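Read-out: % PE-positive cells | Test system: HUVEC | Doses: One compound dose added by pin transfer | Buffer or medium: EGM-2 over gelatin coat | Signal: Immunofluorescence imaging | Benchmarks: TNF-alpha, DMSO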
FGF22 binding = binders of human FGF22 protein, primary screen, FGF22 synaptogenesis inhibitor project, biophysical, thermal shift, single point | Fibroblast growth factor 22 (Homo sapiens), Q9HCT0 | recombinant FGF22 thermal shift, SYPRO orange fluorescence; percent of sucrose octasulfate shift, DMSO zero | activity (Tm shift, normalised), % at 9.99 µM | hit rate 1.5% among 340,000;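 active = mean Tm shift, scaled 0 neutral to 100 positive control, at about 1.3% or above, every replicate too, limit read from the data; inconclusive = no clear call, values can overlap the other calls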
ERAP1 inh = human ERAP1 aminopeptidase inhibitors, primary screen, biochemical, single point, plate reader | Endoplasmic reticulum aminopeptidase 1 (Homo sapiens), Q9NZ08 | inhibition, % at 10.7 µM | hit rate 0.15% among 340,000 | recombinant ERAP1, Leu-AMC fluorescence, 60 min;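 active = mean replicate inhibition of at least 30%, or all replicates individually reaching that 30% level; inactive = mean below 30% and not every replicate reaching it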;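 also: 0% = neutral control wells and 100% = L-leucinethiol positive control wells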
Target sequence (Q9NZ08 whole entry, looked up): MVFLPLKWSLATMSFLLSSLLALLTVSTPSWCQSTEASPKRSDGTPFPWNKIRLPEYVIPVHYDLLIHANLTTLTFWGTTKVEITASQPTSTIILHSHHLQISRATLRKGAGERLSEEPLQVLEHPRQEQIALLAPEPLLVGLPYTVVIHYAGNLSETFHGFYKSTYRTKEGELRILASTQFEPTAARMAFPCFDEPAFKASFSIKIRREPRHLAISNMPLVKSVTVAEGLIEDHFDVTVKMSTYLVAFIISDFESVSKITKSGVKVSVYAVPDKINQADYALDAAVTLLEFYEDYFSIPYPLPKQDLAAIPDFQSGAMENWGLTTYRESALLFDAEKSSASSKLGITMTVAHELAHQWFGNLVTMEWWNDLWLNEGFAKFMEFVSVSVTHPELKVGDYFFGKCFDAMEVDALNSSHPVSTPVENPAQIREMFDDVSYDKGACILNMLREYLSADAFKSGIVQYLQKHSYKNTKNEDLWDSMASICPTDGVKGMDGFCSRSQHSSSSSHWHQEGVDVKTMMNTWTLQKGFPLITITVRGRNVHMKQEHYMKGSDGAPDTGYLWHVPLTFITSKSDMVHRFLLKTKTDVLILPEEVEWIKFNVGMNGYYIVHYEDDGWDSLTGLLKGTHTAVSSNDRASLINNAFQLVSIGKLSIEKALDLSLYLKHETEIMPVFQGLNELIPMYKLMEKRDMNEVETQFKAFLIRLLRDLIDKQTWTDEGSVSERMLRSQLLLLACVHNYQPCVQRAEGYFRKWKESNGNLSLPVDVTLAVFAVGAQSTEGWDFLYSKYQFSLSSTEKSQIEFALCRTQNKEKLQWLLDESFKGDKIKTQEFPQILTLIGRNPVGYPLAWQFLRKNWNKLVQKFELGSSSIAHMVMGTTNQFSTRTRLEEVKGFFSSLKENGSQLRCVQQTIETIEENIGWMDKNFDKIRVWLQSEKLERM
* hit, by the source's call; ? = inconclusive; . = not tested or not shown; ! = not confirmed by another sample.

SMILES	DENV2 CPE rescue	F508del corr	E-sel inducer	FGF22 binding	ERAP1 inh
Cc1ccc2c(c1)sc(C)[n+]2CCCS(=O)(=O)[O-]	-1	0	-1	43*	2
COc1ccc(NC(=O)Nc2ccc3c(c2)CC(=O)N([C@H](C)CO)C[C@@H](C)[C@H](CN(C)C(=O)NC(C)C)O3)cc1	6	0	0	0	-1
CCOc1ccc(C(=O)Nc2ccc(CN3CCOCC3)cc2)cc1Br	37*	0	.	0	-3
O=C(C[C@@H]1CC[C@H](NS(=O)(=O)c2cccc(F)c2)[C@H](CO)O1)NCc1ccc2c(c1)OCO2	-8	2	0	0	2
CC(C)NC(=O)Nc1cccc2c1O[C@@H](CN(C)Cc1ccc(Oc3ccccc3)cc1)[C@@H](C)CN([C@@H](C)CO)C2=O	5	2	0	0	1
CN1[C@@H]2c3ccc(-c4ccccc4)c(=O)n3C[C@H]1[C@H](CO)[C@H]2C(=O)NCC1CC1	0	0	0	0	0
Cc1noc(C)c1NC(=O)Nc1ccc2c(c1)C(=O)N([C@@H](C)CO)C[C@@H](C)[C@H](CN(C)S(=O)(=O)c1ccc(Cl)cc1)OCCCC[C@@H](C)O2	3	4	0	0	3
C[C@H]1CN([C@@H](C)CO)C(=O)c2cccc(NC(=O)NC3CCCCC3)c2O[C@@H]1CN(C)CC1CCCCC1	30*	1	0	0	-3
Cc1ccc(S(=O)(=O)N[C@@H]2CC[C@H](CCNC(=O)C3CCC3)O[C@@H]2CO)cc1	-4	-2	-1	0	-1
COc1ccc(NC(=O)Nc2ccc3c(c2)C(=O)N([C@H](C)CO)C[C@@H](C)[C@H](CN(C)S(=O)(=O)c2ccccc2)OCCCC[C@H](C)O3)cc1	30*	0	.	0	3
CNC(=S)N/N=C/C1=CCC2CC1C2(C)C (stereo unspecified)	.	-2	.	0	2
COc1ccccc1N1CCN(C(=O)Cn2c(=O)oc3cc(S(=O)(=O)N4CCCC4)ccc32)CC1	33*	-1	0	0	-5
COc1ccc(NC(=O)Nc2ccc3c(c2)C(=O)N([C@@H](C)CO)C[C@@H](C)[C@@H](CN(C)Cc2ccc4c(c2)OCO4)OCCCC[C@H](C)O3)cc1	-7	-3	0	1	2
CC=Cc1ccc2n(c1=O)C[C@H]1[C@H](CO)[C@@H](C(=O)N3CCCCC3)N(Cc3ccccc3)[C@@H]21 (mixture of isomers)	6	0	-1	0	5
CO[C@@H]1CN(C)C(=O)c2ccc(NC(=O)Nc3cc(F)ccc3F)cc2OC[C@@H](C)N(C(=O)c2ccccn2)C[C@@H]1C	-2	2	0	0	2
CC(C)CCNC(=O)c1onc(CSc2ccc(F)c(F)c2)c1C(=O)NCCC(C)C	18	-1	0	0	.
CCC(C)n1nccc1NC(=O)C(C)Cl (stereo unspecified)	-7	-4	1	43*	-4
CCOC(=O)c1c(O)c(Cl)c(C)[nH]c1=O	3	-1	0	43*	-2
C[C@H](CO)N1C[C@H](C)[C@H](CN(C)Cc2ccncc2)Oc2cc(C3=CCCC3)ccc2S1(=O)=O	36*	-2	0	0	0
Cc1cc(C)n2cc(CSc3nnc(-c4ccccc4)c(-c4ccccc4)n3)nc2n1	5	2	2	0	2
CC(C)C[C@H](NC(=O)Nc1cccc(Br)c1)C(=O)O	-15	-1	.	44*	0
C[C@@H]1CCCCO[C@@H](CN(C)CC2CCCCC2)[C@@H](C)CN([C@@H](C)CO)C(=O)c2cc(NC(=O)CCC(F)(F)F)ccc2O1	30*	0	0	0	.
C[C@@H]1CN([C@H](C)CO)C(=O)c2ccccc2-c2ccccc2CO[C@@H]1CN(C)C	-2	1	0	0	2
C=C(C)CCC(C)N1CCC(n2nccc2NC(=O)CCOc2ccccc2)CC1 (stereo unspecified)	0	-1	44*	0	1
Cc1ccc(-c2nc(CSCC(=O)Nc3cc(C)on3)c(C)o2)cc1	-4	8.4*	0	0	0
O=C(Nc1ccccc1)c1ccc(S(=O)(=O)N2CCCCC2)cc1	4	0	0	0	.
COc1cccc(S(=O)(=O)N(C)C[C@H]2Oc3cc(C#CCC(C)C)ccc3S(=O)(=O)N([C@@H](C)CO)C[C@H]2C)c1	44*	-3	0	0	0
